# Active and inactive are the calls of the source. The calls are words filed in the database; no cut-off is given here.
# Assays:
# [1] = system: C3H 10T1/2; test: Inhibition of SAG-induced differentiation of mouse mesenchymal pluripotent C3H10T1/2 cells to alkaline phosphatase positive oeseoblasts after 6 days; settings: C3H 10T1/2, 6 days
# [2] = system: C3H 10T1/2; test: Inhibition of SAG-induced differentiation of mouse mesenchymal pluripotent C3H10T1/2 cells to alkaline phosphatase positive oeseoblasts at 10 uM after 6 days; settings: C3H 10T1/2, 6 days
# [3] = Antiproliferative activity against SAG-induced rat cerebellar granule cell precursors by [3H]-thymidine incorporation assay; type: functional
# Procedure, shortened: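 Primary rat cerebellar granule cell precursors stimulated with SAG (0.01 μM) together with increasing concentrations of test compound. Proliferation read as [3H]-thymidine incorporation, expressed as % of maximal SAG response. Quadruplicates, n = 3–10 independent experiments. IC50 and Hill coefficient obtained by curve fitting.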
# [4] = molecular target: Smoothened (Mus musculus) (UniProt P56726); test: Inhibition of Smo-mediated Hh signaling in mouse Shh-light2 cells at 0.3 uM by luciferase reporter gene assay; settings: Shh Light II
# Chain of Smoothened (Mus musculus) (P56726 whole entry, looked up): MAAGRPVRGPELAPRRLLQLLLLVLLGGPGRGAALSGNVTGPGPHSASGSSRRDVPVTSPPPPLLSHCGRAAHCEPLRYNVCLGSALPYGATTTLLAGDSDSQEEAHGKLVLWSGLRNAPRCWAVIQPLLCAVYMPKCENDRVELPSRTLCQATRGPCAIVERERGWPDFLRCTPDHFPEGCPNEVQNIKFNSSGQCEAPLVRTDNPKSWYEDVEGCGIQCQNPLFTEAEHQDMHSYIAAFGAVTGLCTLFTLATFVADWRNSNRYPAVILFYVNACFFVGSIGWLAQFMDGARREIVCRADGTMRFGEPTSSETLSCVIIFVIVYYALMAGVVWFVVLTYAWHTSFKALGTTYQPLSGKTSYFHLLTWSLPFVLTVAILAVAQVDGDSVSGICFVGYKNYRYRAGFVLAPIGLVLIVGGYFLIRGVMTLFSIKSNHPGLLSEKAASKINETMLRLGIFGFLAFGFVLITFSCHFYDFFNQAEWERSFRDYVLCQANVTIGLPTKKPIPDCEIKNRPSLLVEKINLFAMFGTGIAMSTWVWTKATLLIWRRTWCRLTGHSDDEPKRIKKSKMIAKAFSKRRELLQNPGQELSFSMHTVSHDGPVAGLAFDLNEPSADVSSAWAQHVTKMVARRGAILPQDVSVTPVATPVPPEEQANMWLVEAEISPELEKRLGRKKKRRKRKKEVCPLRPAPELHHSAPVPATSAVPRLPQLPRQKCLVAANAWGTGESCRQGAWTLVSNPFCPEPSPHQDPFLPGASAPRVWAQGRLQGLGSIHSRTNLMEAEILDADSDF
# [5] = molecular target: Smoothened (Mus musculus) (UniProt P56726); test: Inhibition of Smo-mediated Hh signaling in mouse Shh-light2 cells by luciferase reporter gene assay
# [6] = molecular target: Smoothened (Mus musculus) (UniProt P56726); test: Inhibition of Smo-mediated Hh signaling in mouse Shh-light2 cells at 3 uM by luciferase reporter gene assay; settings: Shh Light II
# [7] = molecular target: Smoothened (Mus musculus) (UniProt P56726); test: Antagonist activity at Smo receptor
# [8] = species: Rattus norvegicus; test: Antiproliferative activity against rat cerebellar granule cell precursors at 1 uM by [3H]-thymidine incorporation assay; type: functional
# [9] = molecular target: Protein smoothened (Homo sapiens, UniProt Q99835); test: Displacement of BODIPY-labelled cyclopamine from human Smo receptor expressed in HEK293 cells after 2 hrs by fluorescence microscopy; type: cell-based
# Chain of Protein smoothened (Q99835 whole entry): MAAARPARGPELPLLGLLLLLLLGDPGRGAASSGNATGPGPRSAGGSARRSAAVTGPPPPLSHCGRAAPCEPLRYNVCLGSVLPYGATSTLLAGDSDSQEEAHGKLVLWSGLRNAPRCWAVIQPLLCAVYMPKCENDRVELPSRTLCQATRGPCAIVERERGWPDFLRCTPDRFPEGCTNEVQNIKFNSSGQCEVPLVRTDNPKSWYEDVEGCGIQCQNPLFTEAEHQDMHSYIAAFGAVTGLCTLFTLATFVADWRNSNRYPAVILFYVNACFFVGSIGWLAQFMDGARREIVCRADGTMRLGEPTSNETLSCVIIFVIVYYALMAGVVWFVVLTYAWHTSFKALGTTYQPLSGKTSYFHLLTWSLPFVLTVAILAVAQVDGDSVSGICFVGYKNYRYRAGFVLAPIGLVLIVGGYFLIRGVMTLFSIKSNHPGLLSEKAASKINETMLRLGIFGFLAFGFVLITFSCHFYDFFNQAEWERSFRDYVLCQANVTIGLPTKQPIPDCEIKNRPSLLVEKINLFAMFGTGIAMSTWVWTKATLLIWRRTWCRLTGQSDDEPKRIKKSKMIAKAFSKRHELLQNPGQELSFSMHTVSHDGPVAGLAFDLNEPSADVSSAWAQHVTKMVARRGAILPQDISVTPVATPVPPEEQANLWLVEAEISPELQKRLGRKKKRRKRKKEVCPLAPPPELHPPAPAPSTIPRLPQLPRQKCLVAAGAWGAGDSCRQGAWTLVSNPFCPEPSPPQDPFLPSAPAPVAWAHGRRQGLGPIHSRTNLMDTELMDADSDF
# Procedure, shortened: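 HEK293 cells stably expressing human Smo, grown on poly-D-lysine coverslips and fixed in 4% paraformaldehyde. BODIPY fluorescence above the no-probe background, normalized to DAPI nuclear area in 3–4 fields per coverslip, given as % of probe-alone signal.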
# [10] = Ratio of Cur61414 IC50 to compound IC50 for inhibition of SAG-induced rat cerebellar granule cell precursors by [3H]-thymidine incorporation assay; type: functional
# [11] = Ratio of cyclopamine IC50 to compound IC50 for inhibition of SAG-induced rat cerebellar granule cell precursors by [3H]-thymidine incorporation assay; type: functional
SMILES,IC50 [1] [nM],inhibition [4] [%],IC50 [5] [nM],inhibition [6] [%],IC50 [7] [nM],IC50 [9] [nM],inhibition at 10 µM [2] [%],IC50 [3] [nM],Activity [8],Ratio IC50 [10],Ratio IC50 [11]
COc1cc(C(=O)NC(=S)Nc2ccc(Cl)c(NC(=O)c3ccccc3)c2)cc(OC)c1OC,990,69,190,89,,,96,,,,
COc1cc(C(=O)NC(=N)Nc2cccc(NC(=O)c3ccccc3)c2)cc(OC)c1OC,430,,290,,290,,,,,,
COc1cc(C(=O)NC(=O)Nc2cccc(NC(=O)c3ccccc3)c2)cc(OC)c1OC,130,76,160,96,160,107,101,106,inactive,,
COc1cc(C(=O)NC(=S)Nc2ccc(Cl)c(NC(=O)c3ccc(-c4ccccc4)cc3)c2)cc(OC)c1OC,380,85,130,99,,,101,,,,
COc1cc(C(=O)NC(=S)Nc2cccc(NC(=O)c3ccccc3)c2)cc(OC)c1OC,900,15,650,96,650,300,96,338,inactive,,
COc1cc(C(=O)NC(=O)Nc2cccc(NC(=O)c3cc4ccccc4[nH]3)c2)cc(OC)c1OC,220,85,110,90,,,97,,,,
CC1=C2C[C@H]3[C@@H](CC=C4C[C@@H](O)CC[C@@]43C)[C@@H]2CC[C@]12O[C@@H]1C[C@H](C)CN[C@H]1[C@H]2C [CYCLOPAMINE],620,,,,,,98,100,,,
COc1cc(C(=O)NC(=S)Nc2ccc(C)c(C(=O)Nc3ccccc3)c2)cc(OC)c1OC,2500,13,1800,89,,,99,,,,
COc1cc(C(=O)NC(=S)Nc2ccc(Cl)c(C(=O)Nc3ccccc3)c2)cc(OC)c1OC,1500,11,520,95,,,96,,,,
COc1cccc(CN(C(=O)CC(C)(C)C)[C@H]2C[C@@H](C(=O)N3CCNCC3)N(Cc3ccc4c(c3)OCO4)C2)c1,300,,140,,,,,95,,,

# Now those with a lower IC50 [1], led by results:
IC50 [1] [nM],inhibition [4] [%],IC50 [5] [nM],inhibition [6] [%],IC50 [7] [nM],IC50 [9] [nM],SMILES,inhibition at 10 µM [2] [%],IC50 [3] [nM],Activity [8],Ratio IC50 [10],Ratio IC50 [11]
100,95,80,98,,,COc1cc(C(=O)NC(=O)Nc2ccc(Cl)c(NC(=O)c3ccc(-c4ccccc4)cc3)c2)cc(OC)c1OC,72,,,,
60,98,41,98,,63,COc1cc(C(=O)NC(=S)Nc2ccc(C)c(NC(=O)c3ccc(-c4ccccc4)cc3)c2)cc(OC)c1OC,100,9,inactive,20,20
30,96,29,97,,,COc1cc(C(=O)NC(=S)Nc2ccc(C)c(NC(=O)c3ccc(-c4ccc(F)cc4)cc3)c2)cc(OC)c1OC,86,,,,
25,96,13,99,,24,COc1cc(C(=O)NC(=O)Nc2ccc(C)c(NC(=O)c3ccc(-c4ccccc4)cc3)c2)cc(OC)c1OC,101,6,inactive,20,20
11,,,,,,CS(=O)(=O)c1ccc(C(=O)Nc2ccc(Cl)c(-c3ccccn3)c2)c(Cl)c1 [VISMODEGIB],99,4,,,
11,,15,,,5,COc1cc(C(=O)NC(=N)Nc2ccc(C)c(NC(=O)c3ccc(-c4ccccc4)cc3)c2)cc(OC)c1OC,,6,inactive,20,20

# Reference: ChEMBL document CHEMBL2029339, “Acylthiourea, acylurea, and acylguanidine derivatives with potent hedgehog inhibiting activity” (J Med Chem, 2012)
